Measurements reported in the RNAGym collection of RNA variant scans (doi:10.1126/science.aae0568).
Fewer inactive variants are shown than the library holds.

B1: tRNA (parent)
chain: GUUCCGUUGGCGUAAUGGUAACGCGUCUCCCUCCUAAGGAGAAGACUGCGGGUUCGAGUCCCGUACGGAACG

Variants of: B1
Experiment: yeast fitness relative to wild type (ratio to wild type); higher = fitter; tRNA-Arg(CCU), competitive growth, 37 C, YPD
Procedure, shortened: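 Gene amplicons from the start population and from each of six end populations were read by 100-nucleotide paired-end sequencing. Those end populations came from pooled Saccharomyces cerevisiae strains carrying tRNA-Arg(CCU) gene variants at the native locus, competed in YPD at 37°C for 24 hours. Fitness relative to wild type was worked out from changes in genotype frequencies. Genotypes needed ≥ 100 starting reads, and estimates < 0.5 were set to 0.5.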

| Variant | yeast fitness |
| --- | --- |
| A15C C27A G58A A70U | 0.525 |
| A15C C27A U32G | 0.709 |
| A15C C27G | 0.571 |
| A15C C27G G39C U47A | 0.689 |
| A15C C27G G48A C49G | ≤ 0.5 |
| A15C C27U A42C | ≤ 0.5 |
| A15C C27U C31A | ≤ 0.5 |
| A15C C27U C31A C55U G68A | ≤ 0.5 |
| A15C C29A C60G G68A | 0.609 |
| A15C C29A C66U | ≤ 0.5 |
| A15C C29A G41A A43C | ≤ 0.5 |
| A15C C29G G44C A45U U47A | ≤ 0.5 |
| A15C C29U A69C | ≤ 0.5 |
| A15C C29U G39C A42U G50U G51C A65U | 0.527 |
| A15C C30A A42C G56A A57U | 0.578 |
| A15C C30A A57G | ≤ 0.5 |
| A15C C30A G63A | ≤ 0.5 |
| A15C C30G A42C G56A A57U G63A | ≤ 0.5 |
| A15C C30G U32C C34U C66U A70C | ≤ 0.5 |
| A15C C30U C33G | ≤ 0.5 |
| A15C C30U G67A | ≤ 0.5 |
| A15C C31A A37U | ≤ 0.5 |
| A15C C31A C34A | ≤ 0.5 |
| A15C C31A G50A | ≤ 0.5 |

| Variant | yeast fitness |
| --- | --- |
| A15C C31A U59C A69G | ≤ 0.5 |
| A15C C31G C33G C55U | ≤ 0.5 |
| A15C C31G C55A C66U | ≤ 0.5 |
| A15C C31G G58A U59A A65U | ≤ 0.5 |
| A15C C31U G38A G56C A70U | 0.581 |
| A15C C31U G48C A65C | ≤ 0.5 |
| A15C C31U G63A | ≤ 0.5 |
| A15C C31U G68C | ≤ 0.5 |
| A15C C31U U32C | 0.5 |
| A15C C33A | 0.578 |
| A15C C33G A42C A45C | ≤ 0.5 |
| A15C C33U C49U | ≤ 0.5 |
| A15C C33U U47G C49U G52C | ≤ 0.5 |
| A15C C33U U47G C49U G52C G68A | ≤ 0.5 |
| A15C C34A G63C | ≤ 0.5 |
| A15C C34G A37U C46G | ≤ 0.5 |
| A15C C34G U35G A36U U59A | ≤ 0.5 |
| A15C C46A | 0.86 |
| A15C C46U | 0.939 |
| A15C C46U A57G C66A | ≤ 0.5 |
| A15C C46U A69U | 0.814 |
| A15C C46U C60U A65C | ≤ 0.5 |
| A15C C46U G50A | 0.711 |
| A15C C46U U64C A70G | ≤ 0.5 |

| Variant | yeast fitness |
| --- | --- |
| A15C C49A G67C | ≤ 0.5 |
| A15C C49G | 0.652 |
| A15C C49G C55G | 0.668 |
| A15C C49U | 0.896 |
| A15C C49U U54C C55G U64C | ≤ 0.5 |
| A15C C55G | 0.593 |
| A15C C55U | 0.625 |
| A15C C55U A65G | ≤ 0.5 |
| A15C C60A A70U | 0.555 |
| A15C C60U C66A | ≤ 0.5 |
| A15C C61U A69U | 0.571 |
| A15C C62A | 0.665 |
| A15C C62U | 0.755 |
| A15C C66U | 0.605 |
| A15C G17A A36G G38C U59C | ≤ 0.5 |
| A15C G17A A42U | ≤ 0.5 |
| A15C G17A A45C | ≤ 0.5 |
| A15C G17A A57G A65G | ≤ 0.5 |
| A15C G17A C22U G23C G51A | 0.565 |
| A15C G17A C22U G23C G51A A69C | 0.567 |
| A15C G17A C22U G23C G51A A70U | 0.596 |
| A15C G17A C29A C30U C62G U64A | ≤ 0.5 |
| A15C G17A G18A A36C C55U | ≤ 0.5 |
| A15C G17A G18A A36C C55U C66A | 0.529 |

| Variant | yeast fitness |
| --- | --- |
| A15C G17A G38C | ≤ 0.5 |
| A15C G17A U28A | 0.675 |
| A15C G17C A36C G38C G48A | ≤ 0.5 |
| A15C G17C C31A G44C | ≤ 0.5 |
| A15C G17C C31A G44C A70G | ≤ 0.5 |
| A15C G17C G50A A69U | ≤ 0.5 |
| A15C G18A | 0.74 |
| A15C G18A A20U | ≤ 0.5 |
| A15C G18A C24A C34U C46G | ≤ 0.5 |
| A15C G23C C31U A57C C66U | ≤ 0.5 |
| A15C G23C C55A A65G | ≤ 0.5 |
| A15C G23C G39C G63A A69C | ≤ 0.5 |
| A15C G25A | 1.02 |
| A15C G25A C27A C33U C34A C61U | ≤ 0.5 |
| A15C G25C C29U U35C A43U A57C G58A | ≤ 0.5 |
| A15C G25C C29U U35C A43U A70U | ≤ 0.5 |
| A15C G38A A45G G52A C61G | 0.539 |
| A15C G38A U54A A57U | ≤ 0.5 |
| A15C G38C C49G G68C | ≤ 0.5 |
| A15C G39A A65G A70U | ≤ 0.5 |
| A15C G39A C46U | 0.55 |
| A15C G39A C62U | 0.553 |
| A15C G41A G48C | 0.568 |
| A15C G44C | 0.684 |

| Variant | yeast fitness |
| --- | --- |
| A15C G48A | 0.946 |
| A15C G48A A57G | 0.536 |
| A15C G48C C61A | ≤ 0.5 |
| A15C G52C U64A | ≤ 0.5 |
| A15C G56A C61U C66U | ≤ 0.5 |
| A15C G56C U59C | ≤ 0.5 |
| A15C G58A C61G C62G | ≤ 0.5 |
| A15C G63A | 0.61 |
| A15C G63C | 0.616 |
| A15C G67A | 0.698 |
| A15C G68C | 0.633 |
| A15C G68U | 0.735 |
| A15C U16A | 0.628 |
| A15C U16A A45U G48C C61U | ≤ 0.5 |
| A15C U16A C31G C34U A69U | ≤ 0.5 |
| A15C U16A G50A | ≤ 0.5 |
| A15C U16C | 0.678 |
| A15C U16C A36U A65C | ≤ 0.5 |
| A15C U16C A37C C60A | ≤ 0.5 |
| A15C U16C A37C G50A U53A C61U | 0.58 |
| A15C U16C A43C | ≤ 0.5 |
| A15C U16C A43U A70G | 0.532 |
| A15C U16C C34G C46A C61U C66G | ≤ 0.5 |
| A15C U16C G17C C49G | ≤ 0.5 |

| Variant | yeast fitness |
| --- | --- |
| A15C U19A | 0.817 |
| A15C U19A A21G C22G C30U C55G | ≤ 0.5 |
| A15C U19A C24G C34G C46U C61A A70U | 0.639 |
| A15C U19A C30U A37C G41A | ≤ 0.5 |
| A15C U19A G39A | 0.519 |
| A15C U19A G48A C62G U64C | ≤ 0.5 |
| A15C U19C A21G C34U | ≤ 0.5 |
| A15C U19C A37C G51A G67C | ≤ 0.5 |
| A15C U19C A65C | 0.628 |
| A15C U19C C31G G56C C66U | ≤ 0.5 |
| A15C U19C C62A | 0.536 |
| A15C U26C C62U | ≤ 0.5 |
| A15C U26G U28C A37G G41A C49G C62U | ≤ 0.5 |
| A15C U28A | 0.622 |
| A15C U28A C34G C55A A57U U59C C60U | ≤ 0.5 |
| A15C U32A | 0.595 |
| A15C U35A G50C A65C | 0.603 |
| A15C U35C A42G G67U | ≤ 0.5 |
| A15C U35G | 0.621 |
| A15C U35G A57G C66G | 0.56 |
| A15C U47A G52A | 0.576 |
| A15C U59A A69C | ≤ 0.5 |
| A15C U64A | 0.74 |
| A15C U64C | 0.956 |

| Variant | yeast fitness |
| --- | --- |
| A15G | 0.987 |
| A15G A20C C24G | 0.626 |
| A15G A20C C24G A57G | ≤ 0.5 |
| A15G A20C C29G G67A | ≤ 0.5 |
| A15G A20C C34A | ≤ 0.5 |
| A15G A20C U54A | ≤ 0.5 |
| A15G A20G A21C C31U | ≤ 0.5 |
| A15G A20G C31U | 0.59 |
| A15G A20G C49A C61U C62A G67C | ≤ 0.5 |
| A15G A20G C49A C62U G63A | ≤ 0.5 |
| A15G A20G G48A | 0.738 |
| A15G A20U A57U C60U | ≤ 0.5 |
| A15G A20U C24G A42G U54C | 0.575 |
| A15G A20U C29G A43G | ≤ 0.5 |
| A15G A20U C33A A36C A42U | ≤ 0.5 |
| A15G A20U C34A | ≤ 0.5 |
| A15G A20U C34A C60A A70C | ≤ 0.5 |
| A15G A20U C60G | 0.542 |
| A15G A20U G39A A69C | ≤ 0.5 |
| A15G A20U U26C C29G U32A | 0.591 |
| A15G A21C A65U | 0.641 |
| A15G A21C C24G A40U | ≤ 0.5 |
| A15G A21C C24U | ≤ 0.5 |
